Reference: paper PMC7993274 (Clinical and Translational Science, 2020)

Legend:
[1] = Treatment-emergent adverse events, SAD period; assay type: in vivo, human
Summary of the method: (§1)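 Double-blind, placebo-controlled study in healthy men and nonchildbearing women aged 18–55 y. The SAD period gave one fasted oral dose; the MAD period gave fed dosing q.d. for 10 days, plus a separate b.i.d. cohort. TEAEs, serious AEs and discontinuation AEs were monitored ≥28 days after the last dose. Vital signs, physical exam, 12-lead ECG, hematology, clinical chemistry and urinalysis were also recorded. Data summarized descriptively.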

[2] = Clinical laboratory parameters, vital signs, ECG and overall safety; assay type: in vivo, human
Summary of the method: as §1

Impact of food on PK = assay type: in vivo, human; set-up: Cmax adjusted geometric mean (90% CI) for fed vs. fasted / AUC24 adjusted geometric mean for fed vs. fasted (90% CI): unit not given beside the values; conditions: for increase in AUC24 with a meal / increase in Cmax with a meal: fed vs fasted
[3] = background statement, no reference given; cited from earlier work

## Cn1cc(-c2cn3nccc3c(-c3cnn([C@]4(CC#N)C[C@@H](C#N)C4)c3)n2)cn1 [PF‐06826647]
[1]; SAD 100 mg (n = 7)
  Participants with TEAEs: Nervous system disorders (SOC): 1 (14.3) n (%)
  Participants with TEAEs: Periorbital hematoma: 1 (14.3) n (%)
  Participants with TEAEs: Periorbital hemorrhage: 1 (14.3) n (%)
  Participants with TEAEs: Peripheral swelling: 0 n (%)
  Participants with TEAEs: Pruritus: 1 (14.3) n (%)
  Participants with TEAEs: Rash: 1 (14.3) n (%)
  Participants with TEAEs: Skin and subcutaneous tissue disorders (SOC): 1 (14.3) n (%)
  Participants with TEAEs: Urticaria: 1 (14.3) n (%)
  SAEs: 0 n
  Severe AEs: 0 n
[1]; SAD 400 mg (n = 8)
  AEs: 0 n
  AEs leading to study drug dose reduction or interruption: 0 n
  Participants with AEs: 0 n (%)
  Participants with TEAEs: Alanine aminotransferase increased: 0 n (%)
  Participants with TEAEs: Aspartate aminotransferase increased: 0 n (%)
  Participants with TEAEs: Edema: 0 n (%)
  Participants with TEAEs: Face edema: 0 n (%)
  Participants with TEAEs: Gastrointestinal disorders (SOC): 0 n (%)
  Participants with TEAEs: General disorders and administration site conditions (SOC): 0 n (%)
  Participants with TEAEs: Headache: 0 n (%)
  Participants with TEAEs: Injury, poisoning, and procedural complications (SOC): 0 n (%)
  Participants with TEAEs: Investigations (SOC): 0 n (%)
  Participants with TEAEs: Nausea: 0 n (%)
  Participants with TEAEs: Nervous system disorders (SOC): 0 n (%)
  Participants with TEAEs: Periorbital hematoma: 0 n (%)
  Participants with TEAEs: Periorbital hemorrhage: 0 n (%)
  Participants with TEAEs: Peripheral swelling: 0 n (%)
  Participants with TEAEs: Pruritus: 0 n (%)
  Participants with TEAEs: Rash: 0 n (%)
  Participants with TEAEs: Skin and subcutaneous tissue disorders (SOC): 0 n (%)
  Participants with TEAEs: Urticaria: 0 n (%)
  SAEs: 0 n
  Severe AEs: 0 n
[1]; SAD 1,600 mg (n = 6)
  AEs: 3 n
  AEs leading to study drug dose reduction or interruption: 0 n
  Participants with AEs: 2 (33.3) n (%)
  Participants with TEAEs: Alanine aminotransferase increased: 1 (16.7) n (%)
  Participants with TEAEs: Aspartate aminotransferase increased: 1 (16.7) n (%)
  Participants with TEAEs: Edema: 0 n (%)
  Participants with TEAEs: Face edema: 0 n (%)
  Participants with TEAEs: Gastrointestinal disorders (SOC): 0 n (%)
  Participants with TEAEs: General disorders and administration site conditions (SOC): 1 (16.7) n (%)
  Participants with TEAEs: Headache: 0 n (%)
  Participants with TEAEs: Injury, poisoning, and procedural complications (SOC): 0 n (%)
  Participants with TEAEs: Investigations (SOC): 1 (16.7) n (%)
  Participants with TEAEs: Nausea: 0 n (%)
  Participants with TEAEs: Nervous system disorders (SOC): 0 n (%)
  Participants with TEAEs: Periorbital hematoma: 0 n (%)
  Participants with TEAEs: Periorbital hemorrhage: 0 n (%)
  Participants with TEAEs: Peripheral swelling: 1 (16.7) n (%)
  Participants with TEAEs: Pruritus: 0 n (%)
  Participants with TEAEs: Rash: 0 n (%)
  Participants with TEAEs: Skin and subcutaneous tissue disorders (SOC): 0 n (%)
  Participants with TEAEs: Urticaria: 0 n (%)
  SAEs: 0 n
  Severe AEs: 0 n
[2]; SAD 1,600 mg (placebo: 6% decrease)
  increase in median platelet count from baseline: 28%
[2]; SAD and MAD treatment groups
  changes in lipid parameters (LDL, HDL, total cholesterol): small, and similar to those observed in the placebo group
[2]; all TEAEs
  intensity of TEAEs: mild in intensity
[2]; assessment period
  lymphocyte counts: No clinically meaningful changes
  neutrophil counts: No clinically meaningful changes
[2]; either treatment period
  events of acne or aphthous ulcers: No events of acne or aphthous ulcers were reported
[2]; human, in vivo
  serum cystatin C, serum creatinine‐based and cystatin C‐based eGFR: No clinically meaningful changes
  vital signs, ECG parameters, physical examination: No clinically significant findings
[2]; participants receiving PF‐06826647
  platelet counts: remained within the normal range
[2]; single ≤ 1,600 mg, multiple ≤ 1,200 mg q.d., 200 mg b.i.d., 10‐day dosing
  tolerability: well‐tolerated
[2]; some participants, isolated timepoints
  serum creatinine increase from baseline: up to 0.3 mg/dL
[2]; whole study, three participants
  participants with gastrointestinal AEs: 4%
Impact of food on PK; 30 mg
  AUC24 adjusted geometric mean for fed vs. fasted (90% CI): 122.0 (78.7–189.2)
  Cmax adjusted geometric mean (90% CI) for fed vs. fasted: 107.2 (74.2–154.8)
  increase in AUC24 with a meal: 22%
  increase in Cmax with a meal: 7%
Impact of food on PK; 100 mg
  AUC24 adjusted geometric mean for fed vs. fasted (90% CI): 155.7 (99.1–244.6)
  Cmax adjusted geometric mean (90% CI) for fed vs. fasted: 160.2 (109.7–234.0)
  increase in AUC24 with a meal: 56%
  increase in Cmax with a meal: 60%
Impact of food on PK; 400 mg
  AUC24 adjusted geometric mean for fed vs. fasted (90% CI): 175.6 (113.3–272.3)
  Cmax adjusted geometric mean (90% CI) for fed vs. fasted: 144.8 (100.2–209.1)
  increase in AUC24 with a meal: 76%
  increase in Cmax with a meal: 45%
Impact of food on PK; fed, day 1 MAD, doses of 30–400 mg
  median Tmax with food: 3.0 to 4.0 h
[3]
  cellular permeability: ~ 17 × 10^‐6 cm/s
